Data taken from ChEMBL document CHEMBL1132098, “2,7-diazabicyclo[3.3.0]octanes as novel h5-HT receptor agonists” (Bioorg Med Chem Lett, 1999).

What was measured:
[1] = molecular target: T1, 5-hydroxytryptamine receptor 1D (Homo sapiens, UniProt P28221); assay: Ability to displace [3H]- -5-HT binding to cloned 5-hydroxytryptamine 1D receptor stably expressed in chinese hamster cells (CHO cells); type: cell-based
Summary of the method: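 Human 5-HT1D receptor cloned and stably expressed in CHO cells. Displacement of [3H]-5-HT binding, with radioligand at roughly its KD for the receptor. At least three independent experiments, each run in duplicate. IC50 reported as geometric mean with limits derived from the SEM.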

[2] = molecular target: Serotonin 1 receptors; 5-HT1B & 5-HT1D (Homo sapiens) (UniProt P28222+P28221); assay: Selectivity ratio for h-5-HT 1B receptor to that of h5-HT 1D receptors.; type: protein assay
Summary of the method: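 Displacement of [3H]-5-HT binding at cloned human 5-HT1B and 5-HT1D receptors, with radioligand at roughly its KD for each receptor. Ratio obtained by dividing the mean IC50 values for the two receptors.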

Rattus norvegicus [3] = assay: Drug concentration was measured in plasma samples originating from the hepatic portal vein (hpv) at 2 hr post administration; type: functional, organism-based
Summary of the method: (§1)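 Rats dosed orally at 3 mg/kg (5 mL/kg, aqueous formulation). Plasma taken from the hepatic portal vein and by cardiac puncture (systemic) at 0.5 and 2 h after dosing. Drug concentration reported in ng/mL.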

Rattus norvegicus [4] = assay: Drug concentration was measured in plasma samples originating from the hepatic portal vein (hpv) at 0.5 hr post administration; type: functional, organism-based; summary of the method: as §1
[5] = Acid dissociation constant was determined; type: ADME
Rattus norvegicus [6] = assay: Drug concentration was measured in plasma samples originating from the cardiac puncture (systemic) at 0.5 hr post administration; type: functional, organism-based; summary of the method: as §1
Rattus norvegicus [7] = assay: Drug concentration was measured in plasma samples originating from the cardiac puncture (systemic) at 2 h post administration; type: functional, organism-based; summary of the method: as §1
[8] = molecular target: T1, 5-hydroxytryptamine receptor 1D; assay: Maximum stimulation of [35S]GTP-gamma-S, binding expressed relative to the maximal effect produced by the 5-HT; type: functional
Summary of the method: (§2)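 Agonist-induced [35S]GTPγS binding measured in CHO cells stably transfected with the human 5-HT1D receptor. Maximal effect expressed as % of the 5-HT maximum.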

[9] = molecular target: T1, 5-hydroxytryptamine receptor 1D; assay: Measurement of agonist induced [35S]GTP-gamma-S, binding in CHO cells stably transfected with 5-hydroxytryptamine 1D receptor; type: functional, cell-based; summary of the method: as §2

T1 sequence (P28221 whole entry): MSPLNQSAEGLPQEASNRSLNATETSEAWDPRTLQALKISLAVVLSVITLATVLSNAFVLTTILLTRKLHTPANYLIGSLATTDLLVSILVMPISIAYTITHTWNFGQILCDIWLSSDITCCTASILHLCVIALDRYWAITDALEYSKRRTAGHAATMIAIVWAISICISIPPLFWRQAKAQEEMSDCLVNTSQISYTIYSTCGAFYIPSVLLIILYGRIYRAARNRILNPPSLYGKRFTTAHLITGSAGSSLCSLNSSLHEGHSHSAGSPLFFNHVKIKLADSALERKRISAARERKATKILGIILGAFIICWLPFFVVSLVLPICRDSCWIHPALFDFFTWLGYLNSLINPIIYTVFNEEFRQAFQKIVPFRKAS

Compound | IC50 [1] [nM] | Selectivity [2] | Absorption (Rattus norvegicus [3]) [ng/mL] | Absorption (Rattus norvegicus [4]) [ng/mL] | pKa [5] | Absorption (Rattus norvegicus [6]) [ng/mL] | Absorption (Rattus norvegicus [7]) [ng/mL] | Efficacy [8] | EC50 [9] [nM]
CN1C[C@@H](CN(C#N)Cc2ccccc2)C[C@@H]1Cc1c[nH]c2ccc(-n3ccnc3)cc12 | 3.3 | 6.7 |  |  |  |  |  |  | 
CN(Cc1ccccc1)C[C@H]1C[C@H](Cc2c[nH]c3ccc(-n4ccnc4)cc23)N(C)C1 | 0.9 | 6.9 | 30 | 21 | 8.7 | < 4 | < 4 |  | 
c1ccc(CNC[C@@H]2CCN(CCc3c[nH]c4ccc(-n5cnnc5)cc34)C2)cc1 |  | 62 | < 5 | < 5 |  | < 5 | < 5 | 102 | 
CN1[C@@H](Cc2c[nH]c3ccc(-n4cnnc4)cc23)C[C@@H]2CN(Cc3ccc(F)cc3)C[C@@H]21 (racemic) | 0.8 | 13 |  |  |  |  |  | 88 | 2.9
CN1[C@@H](Cc2c[nH]c3ccc(-n4cnnc4)cc23)C[C@@H]2CN(Cc3ccccc3)C[C@@H]21 (racemic) | 0.9 | 6.7 |  |  | 8.5 |  |  | 96 | 0.5
CN1[C@@H](Cc2c[nH]c3ccc(-n4cnnc4)cc23)C[C@@H]2CN(CCc3cccc(F)c3)C[C@@H]21 (racemic) | 1.2 | 15 |  |  |  |  |  | 63 | 1.9
CN1[C@@H](Cc2c[nH]c3ccc(-n4ccnc4)cc23)C[C@@H]2CN(Cc3ccccc3)C[C@@H]21 (racemic) | 0.7 | 8.4 | 105 | 558 |  | 47 | 10 | 69 | 1.2
